According to publication PMC7249612 (Biochemistry, 2016):

Tests used:
LoxA [1] = assay: LoxA substrate preference; type: biochemical, Pseudomonas aeruginosa; conditions: initial rate at 10 μM substrate, pH 7.0, relative to AA
Summary of the method: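 His6-tagged LoxA was expressed in E. coli BL21(DE3), purified on Ni-NTA, and dosed by iron content. About 7 nM enzyme started each reaction. Each fatty acid substrate was C18 HPLC-purified and used at 10 μM in 25 mM HEPES pH 7.0 without Triton X-100. Initial rate of conjugated diene formation was followed at 234 nm (ε 25000 M−1cm−1) and expressed relative to the AA rate.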

LoxA [2] = assay: LoxA secondary product profile; type: biochemical, Pseudomonas aeruginosa; conditions: 10 μM substrate; for times slower relative to the Kcat with AA: pH 7.0
[3] = test system: P. aeruginosa biofilm growth; assay: Abiotic microtiter biofilm assay; type: cell-based, Pseudomonas aeruginosa; conditions: 1 μg LoxA protein added to loxA mutant or wild-type bacteria
Summary of the method: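 Wild-type PAO1 and loxA::Tn strains were grown overnight in Luria broth at 37 °C with 225 rpm shaking. Cultures were diluted 1:30 in minimal essential medium in 96-well plates, with or without 1 μg recombinant LoxA protein. Plates were incubated 24 h at 37 °C without agitation. Medium was removed, biofilms were washed and stained with crystal violet, and growth was read as absorbance at 550 nm.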

[4] = test system: P. aeruginosa biofilm growth on human airway epithelial cells; assay: Biotic biofilm assay on airway epithelial cells; type: cell-based, Pseudomonas aeruginosa; conditions: recombinant protein delivered to airway epithelial cells
Summary of the method: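 16HBE human bronchial epithelial cells were seeded at 7.4×10^4 per 6.5 mm transwell and polarized at air-liquid interface for 7 days. Cells were rinsed in MEM, and washed bacteria (wild-type PAO1 or loxA::Tn) were added at MOI 25–30. After 1 h, apical medium was replaced with MEM + 0.4% L-arginine for 5 h at 37 °C. Recombinant LoxA was added apically in MEM at increasing doses. Biofilms were released with 0.1% Triton X-100 and serially diluted for CFU/ml. Three experiments were run.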

Molecule: CCCCC/C=C\C/C=C\C/C=C\C/C=C\CCCC(=O)O [AA, arachidonic acid]
- % AA Rate (10 μM) (LoxA [1]): 100%
- Relative Kcat (LoxA [2]; Kcat of LoxA with AA set to 1, unitless): 1

Molecule: CCCCCC(/C=C/C=C\C/C=C\C/C=C\CCCC(=O)O)OO (stereo not drawn) [15-HpETE, 15-hydroperoxyeicosatetraenoic acid]
- times slower relative to the Kcat with AA (LoxA [2]): 10,000 times

Molecule: CCCCC[C@H](O)/C=C/C=C\C/C=C\C/C=C\CCCC(=O)O [15-HETE]
- times slower relative to the Kcat with AA (LoxA [2]): 100,000 times

B1: LoxA protein: purified recombinant P. aeruginosa 15-lipoxygenase added to biofilm assays (protein, UniProt Q9I4G8 20-685, looked up)
Lipoxygenase LoxA: NDSIFFSPLKYLGAEQQRSIDASRSLLDNLIPPSLPQYDNLAGKLARRAVLTSKKLVYVWTENFGNVKGVPMARSVPLGELPNVDWLLKTAGVIVELIVNFVASLPASAAAQFERIATGLSGDLEAARQVHEALLEEAKNDPAAAGSLLLRFTELQTRVIAILTRVGLLVDDILKSASNLVTQRGQGDGLNRFRAVFGTLRLPEVADSFRDDEAFAYWRVAGPNPLLIRRVDALPANFPLGEEQFRRVMGADDSLLEAAASRRLYLLDYAELGKLAPSGAVDKLLTGTGFAYAPIALFALGKDRARLLPVAIQCGQDPATHPMFVRPAESESDLYWGWQMAKTVVQVAEENYHEMFVHLAQTHLVSEAFCLATQRTLAPSHPLHVLLAPHFEGTLFINEGAARILLPSAGFIDVMFAAPIQDTQATAGGNRLGFDFYRGMLPESLKARNVDDPLALPDYPYRDDGLLVWNAIRQWAADYVAVYYASDGDVTADVELAAWVGEVIGSGKVAGFRPITGRSQLVEVLTMVIFTASAQHAAVNFPQPSMMTYAPAICAMSAAPAPDSPSGKSEADWLKMMPPTLVALEKVNIYHLLGSVYHGRLGDYRQTGFPYAPVFSDRRVTASGGPLERFQARLKEVEATIRTRNQARRRPYEYLLPSRIPASTNI
- effect on abiotic biofilm growth [3]: did not alter biofilm growth
- effect on biotic biofilm growth of loxA transposon mutant [4]: This decrease could be complemented
